Here are results for 5 compounds from publication PMC3589821 (Biochemistry, 2013).

Changes are numbered by the printed parent chain.

Test [1] addresses T1, Ath α-DOX (Arabidopsis thaliana, UniProt Q9SGH6).
T1 sequence (Q9SGH6 1-639): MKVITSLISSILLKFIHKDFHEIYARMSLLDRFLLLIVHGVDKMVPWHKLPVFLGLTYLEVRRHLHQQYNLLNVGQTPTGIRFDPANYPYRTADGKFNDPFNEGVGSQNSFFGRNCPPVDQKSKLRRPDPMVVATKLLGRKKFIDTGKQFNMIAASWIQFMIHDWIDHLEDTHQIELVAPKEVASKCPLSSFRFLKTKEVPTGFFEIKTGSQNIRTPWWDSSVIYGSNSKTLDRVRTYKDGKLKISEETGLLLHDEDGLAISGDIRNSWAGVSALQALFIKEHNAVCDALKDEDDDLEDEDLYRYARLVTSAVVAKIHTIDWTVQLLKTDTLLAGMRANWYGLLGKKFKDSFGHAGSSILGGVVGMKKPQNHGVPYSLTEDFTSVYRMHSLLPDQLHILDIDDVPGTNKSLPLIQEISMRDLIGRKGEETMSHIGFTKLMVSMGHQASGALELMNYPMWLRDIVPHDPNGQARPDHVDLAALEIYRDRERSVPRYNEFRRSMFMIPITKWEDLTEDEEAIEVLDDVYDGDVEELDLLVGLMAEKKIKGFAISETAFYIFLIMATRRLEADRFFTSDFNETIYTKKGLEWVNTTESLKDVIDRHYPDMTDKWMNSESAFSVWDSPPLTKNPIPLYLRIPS
The test can be described thus: oxygen electrode, oxygenase activity. It counts as biochemical. The note with it: co-substrate O2. An outline of the steps:
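Codon-optimized Ath α-DOX (wild type or point mutants) was expressed in E. coli M15 with 1mM IPTG and 250μM δ-aminolevulinic acid at 23°C for 16 h. It was solubilized in 0.7% C10M, purified by IMAC and size exclusion, and dialyzed a week in 20mM TRIS pH 8.0, 150mM NaCl, 0.2% C10M to remove imidazole. O2 consumption was followed by oxygen electrode with αLA, LA or OA substrates. KM values came from triplicate measurements.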

Test [2] deals with T1, Ath α-DOX. Put plainly: X-ray crystal structure, […] Å. It counts as binding. Conditions: iron liganded to His-389; water as sixth ligand; pH 8.0.
The target of test [3] is T1, Ath α-DOX. The test can be described thus: oxygen electrode, oxygenase activity. Type of test: biochemical. Conditions: 1 mM imidazole, 60 min preincubation.
The target of test [4] is T2, Ath α-DOX (Arabidopsis thaliana, UniProt Q9SGH6, H318Q).
T2 sequence (Q9SGH6 1-639 H318Q): T1 sequence (Q9SGH6 1-639) with H318Q
Put plainly: oxygen electrode, oxygenase activity. It counts as biochemical. The note with it: co-substrate O2.

For orientation: Km means the concentration of substrate that gives half-maximal velocity.

In the case of `CCCCCCCC/C=C\CCCCCCCC(=O)O` [OA, oleic acid], the Km on Ath α-DOX [1] was 15 ± 1.9 µM.

Turning to `C=CC1=C(C)C2=Cc3c(C=C)c(C)c4[n]3[Fe+][n]3c(c(C)c(CCC(=O)O)c3=CC3=NC(=C4)C(C)=C3CCC(=O)O)=CC1=N2` [heme], the “X-ray crystal structure, 1.70 Å” value at Ath α-DOX [2] was “The heme is liganded to the side chain of His-389”.

Regarding `c1c[nH]cn1` [imidazole], the “% reduction in activity at 1 mM” value on Ath α-DOX [3] turned out to be 50%.

As to `CCCCC/C=C\C/C=C\CCCCCCCC(=O)O` [LA, linoleic acid], the results for the Km at Ath α-DOX [4] and on Ath α-DOX [1] were 18.2 ± 2.4 µM and 23 ± 2 µM, respectively.

`CC/C=C\C/C=C\C/C=C\CCCCCCCC(=O)O` [αLA, α-linolenic acid]: the Km at Ath α-DOX [1] was 36 ± 3.2 µM.
